Legend:
B16-F10 [1] = assay: Inhibition of melanin production in mouse B16F10 cells at 100 uM after 2 days; format: functional; conditions: B16-F10, 48 h
Summary of the method: (§1)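 Extracellular melanin release: B16 murine melanoma cells seeded at 1×10^5 per well overnight, then alpha-MSH added with or without compound in phenol red-free DMEM for 2 d. Melanin in the medium quantified by absorbance at 405 nm. Cells were maintained in DMEM with 10% heat-inactivated FBS and 1% penicillin-streptomycin at 37 °C, 5% CO2.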

[2] = Cytotoxicity against mouse B16F10 cells assessed as cell viability after 24 hrs by MTT assay; format: cell-based, B16-F10; parameters: concentration or dose not given beside the values
Summary of the method: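 B16 murine melanoma cells (DMEM, 10% heat-inactivated FBS, 1% penicillin-streptomycin, 5% CO2, 37 °C) exposed to compounds or no compound for 24 h. MTT (5 mg/ml in PBS) added, 3 h at 37 °C, formazan dissolved in DMSO, absorbance read at 570 nm.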

B16-F10 [3] = assay: Inhibition of melanin production in mouse B16F10 cells at 500 uM after 2 days; format: functional; conditions: B16-F10, 48 h; summary of the method: as §1

Work on `C=C(C)C(=O)O[C@H]1Cc2cc3ccc(=O)oc3cc2OC1(C)C` yielded an inhibition at 100 µM (B16-F10 [1]) of 58.1% and a cytotoxicity (% decrease in viability) at 24 h [2] of 58.4%.
`CC/C=C/C(=O)O[C@H]1Cc2cc3ccc(=O)oc3cc2OC1(C)C` showed an inhibition at 100 µM (B16-F10 [1]) of 79.4% and a cytotoxicity (% decrease in viability) at 24 h [2] of 39.5%.
Compound `C=CCC(=O)O[C@H]1Cc2cc3ccc(=O)oc3cc2OC1(C)C` has an inhibition at 100 µM (B16-F10 [1]) of -8.1% and a cytotoxicity (% decrease in viability) at 24 h [2] of 0.6%.
With `C=CCCC(=O)O[C@H]1Cc2cc3ccc(=O)oc3cc2OC1(C)C` the inhibition at 100 µM (B16-F10 [1]) was 36.4% and the cytotoxicity (% decrease in viability) at 24 h [2] was -0.4%.
For `CC(=O)O[C@H]1Cc2cc3ccc(=O)oc3cc2OC1(C)C`, the inhibition at 100 µM (B16-F10 [1]) was -5.7% and the cytotoxicity (% decrease in viability) at 24 h [2] was 3.7%.
`CC1(C)Oc2cc3oc(=O)ccc3cc2C[C@@H]1OC(=O)/C=C/c1cccc(O)c1` gave an inhibition at 100 µM (B16-F10 [1]) of 73.8% and a cytotoxicity (% decrease in viability) at 24 h [2] of 47.9%.
For `CCCCC(=O)O[C@H]1Cc2cc3ccc(=O)oc3cc2OC1(C)C`, the inhibition at 100 µM (B16-F10 [1]) was 76.5% and the cytotoxicity (% decrease in viability) at 24 h [2] was 10.4%.
With `CCCCCCCCCC(=O)O[C@H]1Cc2cc3ccc(=O)oc3cc2OC1(C)C` the inhibition at 100 µM (B16-F10 [1]) was 79.3% and the cytotoxicity (% decrease in viability) at 24 h [2] was 28.2%.
`CC1(C)Oc2cc3oc(=O)ccc3cc2C[C@@H]1OC(=O)/C=C/c1cccnc1` gave an inhibition at 100 µM (B16-F10 [1]) of 53.5% and a cytotoxicity (% decrease in viability) at 24 h [2] of 5%.
`CC1(C)Oc2cc3oc(=O)ccc3cc2C[C@@H]1OC(=O)/C=C/c1cccs1` showed an inhibition at 100 µM (B16-F10 [1]) of 71.6% and a cytotoxicity (% decrease in viability) at 24 h [2] of -15.4%.
In the case of `CC1(C)Oc2cc3oc(=O)ccc3cc2C[C@@H]1OC(=O)/C=C/c1ccco1`, the inhibition at 100 µM (B16-F10 [1]) was 33% and the cytotoxicity (% decrease in viability) at 24 h [2] was -1.4%.
In the case of `COc1ccccc1/C=C/C(=O)O[C@H]1Cc2cc3ccc(=O)oc3cc2OC1(C)C`, the inhibition at 100 µM (B16-F10 [1]) was 63.7% and the cytotoxicity (% decrease in viability) at 24 h [2] was -5.1%.
In the case of `CC1(C)Oc2cc3oc(=O)ccc3cc2C[C@@H]1OC(=O)/C=C/c1ccccc1O`, the inhibition at 100 µM (B16-F10 [1]) was 76.8% and the cytotoxicity (% decrease in viability) at 24 h [2] was 74.2%.
With `CC(=O)Oc1ccccc1/C=C/C(=O)O[C@H]1Cc2cc3ccc(=O)oc3cc2OC1(C)C` the inhibition at 100 µM (B16-F10 [1]) was 65.9% and the cytotoxicity (% decrease in viability) at 24 h [2] was 63.1%.
For `COc1cccc(/C=C/C(=O)O[C@H]2Cc3cc4ccc(=O)oc4cc3OC2(C)C)c1`, the inhibition at 100 µM (B16-F10 [1]) was 37.9% and the cytotoxicity (% decrease in viability) at 24 h [2] was 14.5%.
`CC(=O)Oc1cccc(/C=C/C(=O)O[C@H]2Cc3cc4ccc(=O)oc4cc3OC2(C)C)c1` gave an inhibition at 100 µM (B16-F10 [1]) of 80.7% and a cytotoxicity (% decrease in viability) at 24 h [2] of 31.4%.
In the case of `COc1ccc(/C=C/C(=O)O[C@H]2Cc3cc4ccc(=O)oc4cc3OC2(C)C)cc1`, the inhibition at 100 µM (B16-F10 [1]) was 40.3% and the cytotoxicity (% decrease in viability) at 24 h [2] was -3.5%.
With `CC1(C)Oc2cc3oc(=O)ccc3cc2C[C@@H]1OC(=O)/C=C/c1ccc(O)cc1` the inhibition at 100 µM (B16-F10 [1]) was 66.4% and the cytotoxicity (% decrease in viability) at 24 h [2] was 65.8%.
With `CC(=O)Oc1ccc(/C=C/C(=O)O[C@H]2Cc3cc4ccc(=O)oc4cc3OC2(C)C)cc1` the inhibition at 100 µM (B16-F10 [1]) was 76.1% and the cytotoxicity (% decrease in viability) at 24 h [2] was 58%.
Work on `COc1ccc(/C=C/C(=O)O[C@H]2Cc3cc4ccc(=O)oc4cc3OC2(C)C)cc1OC` yielded an inhibition at 100 µM (B16-F10 [1]) of 42.4% and a cytotoxicity (% decrease in viability) at 24 h [2] of -1.4%.
`CC1(C)Oc2cc3oc(=O)ccc3cc2C[C@@H]1OC(=O)/C=C/c1ccc(O)c(O)c1` gave an inhibition at 100 µM (B16-F10 [1]) of 43.5% and a cytotoxicity (% decrease in viability) at 24 h [2] of 67.6%.
With `CC(=O)Oc1ccc(/C=C/C(=O)O[C@H]2Cc3cc4ccc(=O)oc4cc3OC2(C)C)cc1OC(C)=O` the inhibition at 100 µM (B16-F10 [1]) was 30.7% and the cytotoxicity (% decrease in viability) at 24 h [2] was 49.4%.
Work on `COc1cc(/C=C/C(=O)O[C@H]2Cc3cc4ccc(=O)oc4cc3OC2(C)C)cc(OC)c1OC` yielded an inhibition at 100 µM (B16-F10 [1]) of 18.8% and a cytotoxicity (% decrease in viability) at 24 h [2] of 4.1%.
`CC1(C)Oc2cc3oc(=O)ccc3cc2C[C@@H]1OC(=O)/C=C/c1cc(O)c(O)c(O)c1` showed an inhibition at 100 µM (B16-F10 [1]) of 59.2% and a cytotoxicity (% decrease in viability) at 24 h [2] of 42.9%.
In the case of `CC(=O)Oc1cc(/C=C/C(=O)O[C@H]2Cc3cc4ccc(=O)oc4cc3OC2(C)C)cc(OC(C)=O)c1OC(C)=O`, the inhibition at 100 µM (B16-F10 [1]) was 35.4% and the cytotoxicity (% decrease in viability) at 24 h [2] was 54.8%.
Compound `CC1(C)Oc2cc3oc(=O)ccc3cc2C[C@@H]1OC(=O)CCc1ccccc1` has an inhibition at 100 µM (B16-F10 [1]) of 62.8% and a cytotoxicity (% decrease in viability) at 24 h [2] of -0.6%.
In the case of `COc1ccccc1CCC(=O)O[C@H]1Cc2cc3ccc(=O)oc3cc2OC1(C)C`, the inhibition at 100 µM (B16-F10 [1]) was 68.9% and the cytotoxicity (% decrease in viability) at 24 h [2] was 6.1%.
Compound `OC[C@H]1O[C@@H](Oc2ccc(O)cc2)[C@H](O)[C@@H](O)[C@@H]1O` [ARBUTIN] has an inhibition at 500 µM (B16-F10 [3]) of 41% and a cytotoxicity (% decrease in viability) at 24 h [2] of -6.2%.
Work on `C/C=C(/C)C(=O)O[C@H]1Cc2cc3ccc(=O)oc3cc2OC1(C)C` [DECURSINOL ANGELATE] yielded an inhibition at 100 µM (B16-F10 [1]) of 74.5% and a cytotoxicity (% decrease in viability) at 24 h [2] of -2.4%.
Work on `C/C=C(\C)C(=O)O[C@H]1Cc2cc3ccc(=O)oc3cc2OC1(C)C` [DECURSINOL TIGLATE] yielded an inhibition at 100 µM (B16-F10 [1]) of 71.5% and a cytotoxicity (% decrease in viability) at 24 h [2] of 16.4%.
`CC1(C)Oc2cc3oc(=O)ccc3cc2C[C@@H]1O` [DECURSINOL] showed an inhibition at 100 µM (B16-F10 [1]) of 12.2% and a cytotoxicity (% decrease in viability) at 24 h [2] of 1.4%.
`CC(C)=CC(=O)O[C@H]1Cc2cc3ccc(=O)oc3cc2OC1(C)C` [DECURSIN] showed an inhibition at 100 µM (B16-F10 [1]) of 71% and a cytotoxicity (% decrease in viability) at 24 h [2] of -9.7%.
`CC1(C)Oc2cc3oc(=O)ccc3cc2C[C@@H]1OC(=O)/C=C/c1ccccc1` [DIHYDROPYRANOCOUMARIN D2] gave an inhibition at 100 µM (B16-F10 [1]) of 72.1% and a cytotoxicity (% decrease in viability) at 24 h [2] of 0.8%.
`CC1(C)Oc2cc3oc(=O)ccc3cc2C[C@@H]1OC/C=C/c1ccccc1` [PROGERININ] showed an inhibition at 100 µM (B16-F10 [1]) of 33.8% and a cytotoxicity (% decrease in viability) at 24 h [2] of -12.5%.

— ChEMBL document CHEMBL1629471, “Synthesis of (S)-(+)-decursin and its analogues as potent inhibitors of melanin formation in B16 murine melanoma cells” (Eur J Med Chem, 2010)
